Source: ChEMBL document CHEMBL4311948, “Exploring the Natural Piericidins as Anti-Renal Cell Carcinoma Agents Targeting Peroxiredoxin 1” (J Med Chem, 2019)
Calls of active or inactive are those of the source. The rule behind the calls is not given here.

Assays:
ACHN [1] = assay: Cytotoxicity against human ACHN cells harboring shPRDX1 gene assessed as reduction in cell viability measured after 72 hrs by CCK8 assay; type: functional, cell-based; settings: Homo sapiens, ACHN, 72 h; read-out: IC50
Method in brief: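 Transfectants were selected with puromycin (1 μg/mL), and knockdown was confirmed by immunoblot. Viability was read by CCK-8 after 72 h of compound exposure in 384-well plates at 400–800 cells/well in MEM with 10% FBS, and IC50 was taken from dose-response curves.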

786-0 = assay: Cytotoxicity against human 786-O cells assessed as reduction in cell viability measured after 72 hrs by CCK8 assay; type: functional, cell-based; settings: 786-0, 72 h
Method in brief: (§1)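 Cells were grown in 10% FBS medium: MEM for ACHN, RPMI1640 for OS-RC-2 and 786-O, DMEM for HK-2. They were seeded at 400–800 cells/well in 384-well plates and treated with a range of compound concentrations or solvent control, with sorafenib as positive control. After 72 h, CCK-8 absorbance was read at 450 nm in triplicate, and IC50 was taken from dose-response curves.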

Mus musculus = assay: Up regulation of PRDX1 expression in human ACHN cells xenografted Balb/c nu/nu mouse at 0.8 mg/kg, ip administered once daily for 21 days measured post-last dose by immunoblot analysis; type: functional, organism-based
Method in brief: (§2)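 Male athymic Balb/c nu/nu mice, four weeks old, acclimatised 1 week. 10^7 ACHN cells in 0.2 mL PBS injected into the right flank. At about 150 mm3, mice randomised into PBS control or 0.8 mg/kg groups, dosed ip daily for three weeks. Tumours measured by caliper (volume = 0.5 × L × W²) with body weight recorded. Endpoint tumour weight, sections stained by H&E and TUNEL. Tissue lysed for immunoblot.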

OS-RC-2 = assay: Cytotoxicity against human OS-RC2 cells assessed as reduction in cell viability measured after 72 hrs by CCK8 assay; type: functional, cell-based; settings: OS-RC-2, 72 h; method in brief: as §1
ACHN [2] = assay: Induction of apoptosis in human ACHN cells assessed as late apoptotic cells at 50 nM measured after 48 hrs by Annexin V-FITC/propidium iodide staining based flow cytometry (reference value: 0%); type: functional
ACHN [3] = assay: Cytotoxicity against human ACHN cells assessed as reduction in cell viability measured after 72 hrs by CCK8 assay; type: functional, cell-based; method in brief: as §1
ACHN [4] = assay: Induction of apoptosis in human ACHN cells assessed as viable cells at 50 nM measured after 48 hrs by Annexin V-FITC/propidium iodide staining based flow cytometry (reference value: 99.9%); type: functional; settings: read-out: Activity
ACHN [5] = assay: Antioxidant activity in human ACHN cells harboring shPRDX1 gene assessed as reduction in reactive oxygen species level at 25 to 50 nM measured after 24 hrs by Cell-rox reagent-based flow cytometry; type: functional
Method in brief: (§3)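 ACHN cells grown 24 h in MEM + 10% FBS, reseeded at 2 × 10^4 cells/well and exposed to 0, 25 or 50 nM for 24 h. Harvested cells loaded with CellROX oxidative stress reagent 5 μM, 30 min at 37 °C in the dark, then read by flow cytometry. shPRDX1 line: stable knockdown selected with puromycin (1 μg/mL) before dosing. Mean ± SD.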

ACHN [6] = assay: Up regulation of nuclear PRDX1 expression in human ACHN cells at 25 to 50 nM measured after 24 hrs by immunoblot analysis; type: functional, cell-based
Method in brief: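 ACHN cells treated 24 h with 25 or 50 nM, then nuclear and cytosolic extracts prepared. Lysis in RIPA buffer, BCA quantitation, 30–50 μg protein resolved on 10% or 12% gels. Blotted with anti-PRDX1 (1:1000) and β-actin (1:3000), band ratio PRDX1/β-actin reported as fold change. Mean ± SD.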

ACHN [7] = assay: Induction of apoptosis in human ACHN cells assessed as early apoptotic cells at 50 nM measured after 48 hrs by Annexin V-FITC/propidium iodide staining based flow cytometry (reference value: 0%); type: functional
ACHN [8] = assay: Induction of apoptosis in human ACHN cells assessed as early apoptotic cells at 50 nM measured after 24 hrs by Annexin V-FITC/propidium iodide staining based flow cytometry (reference value: 0%); type: functional
ACHN [9] = assay: Induction of apoptosis in human ACHN cells assessed as necrotic cells at 50 nM measured after 48 hrs by Annexin V-FITC/propidium iodide staining based flow cytometry (reference value: 0%); type: functional
ACHN [10] = assay: Selectivity ratio of IC50 for cytotoxicity against human ACHN cells harboring shPRDX1 gene to IC50 for Cytotoxicity against human ACHN cells; type: functional
ACHN [11] = assay: Antitumor activity against human ACHN cells xenografted in Balb/c nu/nu mouse assessed as tumor weight at 0.8 mg/kg, ip administered once daily for 21 days measured post-last dose by caliper method (reference value: 0.55 +/- 0.13 g); type: functional; method in brief: as §2
[12] = Toxicity in Balb/c nu/nu mouse xenografted with human ACHN cells assessed as decrease in body weight at 0.8 mg/kg, ip administered once daily for 21 days; type: organism-based; settings: in vivo, 504 h; method in brief: as §2
ACHN [13] = assay: Antiproliferative activity against human ACHN cells assessed as inhibition of cell proliferation at 50 nM measured after 24 to 72 hrs by holographic microscopy; type: functional, cell-based
Method in brief: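 2×10^5 ACHN cells plated per well and allowed to adhere 24 h. 50 nM then added. Label-free digital holographic microscopy (Holomonitor M4) automatically tracked cell movement, morphology and thickness over time.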

ACHN [14] = assay: Down regulation of MET mRNA expression in human ACHN cells at 25 to 50 nM measured after 24 hrs by qRT-PCR analysis; type: functional, cell-based
ACHN [15] = assay: Up regulation of PRDX1 mRNA expression in human ACHN cells at 25 to 50 nM measured after 24 hrs by qRT-PCR analysis; type: functional, cell-based
ACHN [16] = assay: Antitumor activity against human ACHN cells xenografted in Balb/c nu/nu mouse assessed as tumor growth inhibition at 0.8 mg/kg, ip administered once daily for 21 days measured post-last dose by H and E staining-based assay; type: functional, organism-based; method in brief: as §2
ACHN [17] = assay: Down regulation of HIF1A mRNA expression in human ACHN cells at 25 to 50 nM measured after 24 hrs by qRT-PCR analysis; type: functional, cell-based
HK-2 = assay: Cytotoxicity against human HK2 cells assessed as reduction in cell viability measured after 72 hrs by CCK8 assay; type: cell-based; settings: HK-2, 72 h; method in brief: as §1
ACHN [18] = assay: Down regulation of SLC2A1 mRNA expression in human ACHN cells at 25 to 50 nM measured after 24 hrs by qRT-PCR analysis; type: functional, cell-based
[19] = molecular target: T1, Peroxiredoxin-1 (Homo sapiens) (UniProt Q06830); assay: Activation of PRDX1 in human ACHN cells assessed as reduction in reactive oxygen species level at 25 to 50 nM measured after 24 hrs by Cell-rox reagent-based flow cytometry; method in brief: as §3
T1 sequence (whole entry): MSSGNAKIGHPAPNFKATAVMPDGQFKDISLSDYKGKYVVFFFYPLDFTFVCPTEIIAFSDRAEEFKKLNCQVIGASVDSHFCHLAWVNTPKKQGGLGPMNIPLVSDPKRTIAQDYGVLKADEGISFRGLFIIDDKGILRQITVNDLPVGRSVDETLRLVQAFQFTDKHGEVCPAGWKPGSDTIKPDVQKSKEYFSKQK

ACHN [20] = assay: Down regulation of EGFR mRNA expression in human ACHN cells at 25 to 50 nM measured after 24 hrs by qRT-PCR analysis; type: functional, cell-based

In the case of C/C=C(\C)[C@H](O)[C@H](C)/C=C(C)/C=C/C/C(C)=C/Cc1nc(OC)c(OC)c(O)c1C [PIERICIDIN A], the IC50 (ACHN [1]) is reported as 1.6 µM, the IC50 (786-0) is reported as 30 µM and the Activity (Mus musculus) is reported as “Active”. For the same compound, the IC50 (OS-RC-2) was 5.2 µM, the Activity (ACHN [2]) was 7.4% and the IC50 (ACHN [3]) was 0.4 µM. The viability at 0.05 µM (ACHN [4]) was 15.9%, the Activity (ACHN [5]) was “Active” and the Activity (ACHN [6]) was “Active”. For the same compound, the Activity (ACHN [7]) was 1.1%, the Activity (ACHN [8]) was 0.9% and the Activity (ACHN [9]) was 75.6%. The “Ratio IC50” value (ACHN [10]) was 4, the Activity (ACHN [11]) was 0.28 g and the Activity [12] was “Non-Toxic”. For the same compound, the Activity (ACHN [13]) was “Active”, the Activity (ACHN [14]) was “Active” and the Activity (ACHN [15]) was “Active”. The TGI (ACHN [16]) was “Active”, the Activity (ACHN [17]) was “Active” and the IC50 (HK-2) was greater than 100 µM. For the same compound, the Activity (ACHN [18]) was “Active”, the Activity [19] was “Active” and the Activity (ACHN [20]) was “Active”.
